Source: ChEMBL document CHEMBL4020830, “Design, Synthesis, and Evaluation of a Novel Series of Indole Sulfonamide Peroxisome Proliferator Activated Receptor (PPAR) α/γ/δ Triple Activators: Discovery of Lanifibranor, a New Antifibrotic Clinical Candidate” (J Med Chem, 2018)
Converted amounts (≈) assume the structure as drawn.

Key:
[1] = biological target: T1, Peroxisome proliferator-activated receptor alpha (Homo sapiens, UniProt Q07869); assay: Transactivation of human GAL4-fused PPARalpha LBD expressed in African green monkey COS7 cells co-expressing 5Gal4 pGL3 TK Luc after overnight incubation by luciferase reporter gene assay; format: cell-based
T1 sequence (Q07869 whole entry): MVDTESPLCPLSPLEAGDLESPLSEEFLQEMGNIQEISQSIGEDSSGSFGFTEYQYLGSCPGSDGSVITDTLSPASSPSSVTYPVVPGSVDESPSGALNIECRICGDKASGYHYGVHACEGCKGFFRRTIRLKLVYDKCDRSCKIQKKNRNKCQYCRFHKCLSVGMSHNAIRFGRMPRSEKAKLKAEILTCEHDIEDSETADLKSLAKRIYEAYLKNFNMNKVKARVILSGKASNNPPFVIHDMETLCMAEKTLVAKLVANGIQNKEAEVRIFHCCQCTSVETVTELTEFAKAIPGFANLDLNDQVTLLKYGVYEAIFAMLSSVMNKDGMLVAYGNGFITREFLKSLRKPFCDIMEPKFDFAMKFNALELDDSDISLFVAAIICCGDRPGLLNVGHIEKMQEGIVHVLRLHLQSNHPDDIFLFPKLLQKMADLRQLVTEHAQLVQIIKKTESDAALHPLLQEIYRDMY
Method in brief: (§1)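 Cell-based Gal-4 transactivation assay in COS-7 cells transfected with PPARα, PPARδ or PPARγ ligand-binding domain. EC50 and Emax were derived, with Emax as maximum activation in percent of control. EC50s are means of at least two independent experiments performed in triplicate.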

[2] = biological target: T2, Peroxisome proliferator-activated receptor alpha (Homo sapiens) (UniProt Q07869); assay: Transactivation of human GAL4-fused PPARalpha LBD expressed in African green monkey COS7 cells co-expressing 5Gal4 pGL3 TK Luc after overnight incubation by luciferase reporter gene assay relative to fenofibric acid; format: cell-based; method in brief: as §1
T2 sequence (whole entry): T1 sequence (Q07869 whole entry)

[3] = biological target: T3, Peroxisome proliferator-activated receptor delta (Homo sapiens) (UniProt Q03181); assay: Transactivation of human GAL4-fused PPARdelta LBD expressed in African green monkey COS7 cells co-expressing 5Gal4 pGL3 TK Luc after overnight incubation by luciferase reporter gene assay relative to GW501516; format: cell-based; method in brief: as §1
T3 sequence (whole entry): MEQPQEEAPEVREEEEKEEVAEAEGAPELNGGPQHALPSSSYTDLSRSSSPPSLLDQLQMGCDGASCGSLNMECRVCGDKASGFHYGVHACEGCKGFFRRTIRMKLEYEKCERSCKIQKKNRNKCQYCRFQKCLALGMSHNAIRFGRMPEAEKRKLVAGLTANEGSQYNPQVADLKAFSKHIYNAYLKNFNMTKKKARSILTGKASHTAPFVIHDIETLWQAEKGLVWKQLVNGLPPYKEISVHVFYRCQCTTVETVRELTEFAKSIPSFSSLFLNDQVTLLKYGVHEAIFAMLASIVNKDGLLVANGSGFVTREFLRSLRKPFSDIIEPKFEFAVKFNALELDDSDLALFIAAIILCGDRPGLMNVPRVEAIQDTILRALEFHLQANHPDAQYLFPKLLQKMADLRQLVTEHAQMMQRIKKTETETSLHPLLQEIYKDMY

[4] = Apparent permeability from apical to basolateral side in human Caco2 cells at 10 uM after 2 hrs by LC-MS/MS analysis; format: ADME, cell-based, Caco-2
[5] = Efflux ratio of apparent permeability in human Caco2 cells at 10 uM after 2 hrs by LC-MS/MS analysis; format: ADME, cell-based, Caco-2
[6] = Aqueous solubility in fasted state simulated intestinal fluid; format: physicochemical
[7] = biological target: T2, Peroxisome proliferator-activated receptor alpha (Homo sapiens); assay: Transactivation of PPARalpha in human HuH7 cells assessed increase in [14C]oleate beta-oxidation at 1 uM preincubated for 48 hrs followed by [14C]oleate addition during last 2 hrs of incubation period relative to control; format: cell-based
Method in brief: (§2)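 Fatty acid beta-oxidation was used as the functional read-out. PPARα activity was tested in human hepatoma HuH7 cells and PPARδ activity in mouse myoblast C2C12 cells, at 1, 3, 10 and 30 µM. Values are % beta-oxidation, mean of at least 2 independent experiments run in triplicate, with single-experiment values flagged.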

[8] = biological target: T4, Peroxisome proliferator-activated receptor delta (Mus musculus) (UniProt P35396); assay: Transactivation of PPARdelta in mouse C2C12 cells assessed increase in [14C]oleate beta-oxidation at 1 uM preincubated for 48 hrs followed by [14C]oleate addition during last 2 hrs of incubation period relative to control; format: cell-based; method in brief: as §2
T4 sequence (whole entry): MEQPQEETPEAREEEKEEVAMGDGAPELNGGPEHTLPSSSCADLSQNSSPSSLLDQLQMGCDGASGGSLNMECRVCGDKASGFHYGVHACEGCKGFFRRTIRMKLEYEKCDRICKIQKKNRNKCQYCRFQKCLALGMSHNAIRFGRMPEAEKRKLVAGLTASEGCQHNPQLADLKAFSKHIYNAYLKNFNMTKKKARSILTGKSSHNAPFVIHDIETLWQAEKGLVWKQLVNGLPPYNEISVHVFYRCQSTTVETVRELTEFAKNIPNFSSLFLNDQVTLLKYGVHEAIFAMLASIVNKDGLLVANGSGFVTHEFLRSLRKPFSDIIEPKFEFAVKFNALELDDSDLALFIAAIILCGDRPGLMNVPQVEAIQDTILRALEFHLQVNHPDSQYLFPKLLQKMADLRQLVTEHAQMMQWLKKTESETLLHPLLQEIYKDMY

[9] = biological target: T4, Peroxisome proliferator-activated receptor delta (Mus musculus); assay: Transactivation of PPARdelta in mouse C2C12 cells assessed increase in [14C]oleate beta-oxidation at 10 uM preincubated for 48 hrs followed by [14C]oleate addition during last 2 hrs of incubation period relative to control; format: cell-based; method in brief: as §2
[10] = biological target: T4, Peroxisome proliferator-activated receptor delta (Mus musculus); assay: Transactivation of PPARdelta in mouse C2C12 cells assessed increase in [14C]oleate beta-oxidation at 30 uM preincubated for 48 hrs followed by [14C]oleate addition during last 2 hrs of incubation period relative to control; format: cell-based; method in brief: as §2
[11] = AUC (infinity) in C57Bl6 mouse at 10 mg/kg, po administered as single oral dose; format: ADME, organism-based; settings: in vivo
Method in brief: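 Single oral dose of 10 mg/kg in methyl cellulose vehicle given to C57Bl6 mice. Plasma was sampled over a 24 h period. […]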

EC50 [1]	Emax [2]	Emax [3]	Papp ([4]; caco-2, 2 h, 10 µM)	Ratio ([5]; caco-2, 2 h, 10 µM)	solubility [6]	Activity [7]	Activity [8]	Activity [9]	Activity [10]	AUC(0-inf) [11]	Papp A→B at 2 h, 10 µM ([4]; Caco-2)	efflux ratio at 2 h, 10 µM ([5]; Caco-2)	SMILES
1540 nM	106%	105%	24 ×10⁻⁶ cm/s	0.1	8.7 µM (≈ 3.78 µg/mL)	44%	12%	67%	55%	29400 ng·h/mL	–	–	O=C(O)CCCc1cc2cc(Cl)ccc2n1S(=O)(=O)c1ccc2ncsc2c1 [LANIFIBRANOR]
260 nM	101%	56%	–	–	9 µM (≈ 3.27 µg/mL)	5%	-6%	12%	27%	37300 ng·h/mL	61 ×10⁻⁶ cm/s	0.2	O=C(O)CCc1cc2cc(Cl)ccc2n1S(=O)(=O)c1ccccc1
